Data published in ChEMBL document CHEMBL4400548, “Structure-Based in Silico Screening Identifies a Potent Ebolavirus Inhibitor from a Traditional Chinese Medicine Library” (J Med Chem, 2019).
Calls of active or inactive are those of the source. The calls are words filed in the database; no cut-off is given here.

Columns and labels:
[1] = test system: Ebola virus - Zaire (1995); experiment: Binding affinity to recombinant Ebola virus Zaire Mayinga-76 Envelope glycoprotein assessed as change in melting temperature up to 500 uM by SYPRO-dye based thermal shift assay
[2] = test system: Ebolavirus; experiment: Antiviral activity against HIV-1-derived Ebolavirus pseudoparticle infected in human TZM-bl cells after 48 hrs by beta-gal based reporter assay; assay type: functional, organism-based; settings: Orthoebolavirus
Method in brief: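 TZM-bl cells were plated at 2 × 10^4 per well 24 h ahead and chilled on ice. EBOVpp (1 in 10 dilution) was spinoculated at 2100g for 30 min at 4 °C, then removed with a PBS wash. Compound (100–0.125 μM) was added in DMEM/5% FBS for 48 h at 37 °C. Cells were fixed in 2% PFA, X-gal stained and imaged for infected/total cells. Triplicate runs; sigmoidal fit for IC50.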

Compound | Activity [1] | IC50 [2] | IC80 [2]
O=C(/C=C/C1=Cc2ccccc2OC1)c1ccc(O)cc1 | inactive | – | –
NC(=O)C1CCN(CCOc2ccc(-c3n[nH]cc3-c3ccccc3)c(O)c2)CC1 | Active | 3100 nM | 50000 nM
O=C(/C=C/c1cc(Br)cc2c1OCOC2)c1cc(F)ccc1O | inactive | – | –
Nc1ccc(SSc2ccc(N)cc2)cc1 | inactive | – | –
Cc1[nH]nc(-c2ccc(OCCN3CCC(C(N)=O)CC3)cc2O)c1-c1ccc(Cl)cc1 | Active | 50 nM | 390 nM
N#Cc1cc(N)ccc1Sc1cccc(C(F)(F)F)c1 | inactive | – | –
CN(C)CCOc1ccc(/C(=C(/CCCl)c2ccccc2)c2ccccc2)cc1 [TOREMIFENE] | – | 90 nM | 3000 nM
COc1ccc(CC(=O)c2c(C)cc(O)cc2O)cc1 | inactive | – | –
